Experiment [1] has as its target Cyclin-dependent kinase 12 (Homo sapiens, UniProt Q9NYV4). The experiment in a line: Inhibition of CRK7 in human HeLa cells lysate pre incubated for 15 mins followed by ADP acyl phosphate probe addition and measured after 10 mins by LC-MS/MS analysis. Type of experiment: subcellular.
Another experiment addresses AMPK alpha1/alpha2 (Homo sapiens, UniProt P54646+Q13131). Kind of experiment: Inhibition of AMPKalpha1/2 in human HeLa cells lysate pre incubated for 15 mins followed by ADP acyl phosphate probe addition and measured after 10 mins by LC-MS/MS analysis. Type of experiment: subcellular. A digest of the protocol: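 HeLa cell lysates (5 mg/mL total protein) were preincubated with inhibitor at 0, 0.8, 2, 10 or 50 μM for 15 min. ATP or ADP acylphosphate probe was then added (5 μM final) for 10 min, and reactions were stopped with urea. Up to four fragment ions per kinase probe-peptide were quantified by targeted MS. % inhibition was taken relative to untreated lysate. Run in duplicate.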

In experiment [2] the target is Mixed lineage kinase domain-like protein (Homo sapiens, UniProt Q8NB16). The experiment in a line: Inhibition of MLKL in human HeLa cells lysate pre incubated for 15 mins followed by ATP acyl phosphate probe addition and measured after 10 mins by LC-MS/MS analysis. The format is subcellular.
In another experiment the test system is A549. Kind of experiment: Antitumor activity against human A549 cells xenografted in NOD/SCID mouse assessed as increase in p21 protein expression level at 50 mg/kg, ip administered twice a day for 2 days by Western blot analysis. The format is functional, organism-based. To be noted: time 2.0 day. The gist of the method: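 A549 cells (1×10^6, in DMEM) were injected s.c. into the right flank of 6-week-old Nod/Scid mice. On day 21, mice received 50 mg/kg twice daily or carrier; 2 per group. After 2 days, tumors were homogenized in E1A buffer. Western blot read BMK1 activation (mobility shift) and p21, quantified by densitometry normalized to GAPDH.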
Background: Xenograft models place foreign cells or tissue in a host animal.

For experiment [3], the target named is Calcium/calmodulin-dependent protein kinase type II subunit gamma (Homo sapiens, UniProt Q13555). The experiment in a line: Inhibition of CAMK2g in human HeLa cells lysate pre incubated for 15 mins followed by ATP acyl phosphate probe addition and measured after 10 mins by LC-MS/MS analysis. Type of experiment: subcellular. The gist of the method: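 KiNativ profiling in HeLa lysate (5 mg/mL total protein). Lysate incubated 15 min with inhibitor at 50, 10, 2, 0.8 or 0 μM. ATP or ADP acylphosphate probe then added (5 μM final) and reacted 10 min. Reaction stopped with urea and analysed by targeted MS, using up to four fragment ions per kinase peptide-probe conjugate. % inhibition taken against untreated lysate. Run in duplicate.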

The target in experiment [4] is Serine/threonine-protein kinase 24 (Homo sapiens, UniProt Q9Y6E0). Kind of experiment: Inhibition of MST3 in human HeLa cells lysate at 2 uM pre incubated for 15 mins followed by ATP acyl phosphate probe addition and measured after 10 mins by LC-MS/MS analysis relative to control. Type of experiment: subcellular. To be noted: time 25.0 min.
The target in the next experiment is RPS6KA1/RPS6KA2/RPS6KA3 (Homo sapiens, UniProt P51812+Q15349+Q15418). Kind of experiment: Inhibition of RSK1/2/3 in human HeLa cells lysate at 10 uM pre incubated for 15 mins followed by ATP acyl phosphate probe addition and measured after 10 mins by LC-MS/MS analysis relative to control. The format is subcellular. To be noted: time 25.0 min.
Experiment [5] has as its target Interferon-induced, double-stranded RNA-activated protein kinase (Homo sapiens, UniProt P19525). The experiment in a line: Inhibition of PKR in human HeLa cells lysate pre incubated for 15 mins followed by ADP acyl phosphate probe addition and measured after 10 mins by LC-MS/MS analysis. The format is subcellular.
Experiment [6] deals with T1, Phosphatidylinositol 5-phosphate 4-kinase type-2 gamma (Homo sapiens) (UniProt Q8TBX8).
T1 sequence (whole entry): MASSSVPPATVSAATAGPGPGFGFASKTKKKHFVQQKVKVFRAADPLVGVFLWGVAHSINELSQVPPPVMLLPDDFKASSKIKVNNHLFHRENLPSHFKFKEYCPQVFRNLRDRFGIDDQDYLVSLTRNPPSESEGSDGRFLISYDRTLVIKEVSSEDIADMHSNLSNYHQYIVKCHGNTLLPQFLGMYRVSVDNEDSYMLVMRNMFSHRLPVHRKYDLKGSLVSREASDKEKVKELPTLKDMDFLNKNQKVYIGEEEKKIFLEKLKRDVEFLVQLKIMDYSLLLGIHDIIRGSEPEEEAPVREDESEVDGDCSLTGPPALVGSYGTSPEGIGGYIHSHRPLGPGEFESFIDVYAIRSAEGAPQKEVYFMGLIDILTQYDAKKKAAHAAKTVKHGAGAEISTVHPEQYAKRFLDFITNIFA
The experiment in a line: Inhibition of PIP5K2C LIP1 site in human HeLa cells lysate at 50 uM pre incubated for 15 mins followed by ATP acyl phosphate probe addition and measured after 10 mins by LC-MS/MS analysis relative to control. The format is subcellular. To be noted: time 25.0 min.

Experiment [7] concerns the target Phosphatidylinositol 4-kinase beta (Homo sapiens, UniProt Q9UBF8). Kind of experiment: Inhibition of PIK4CB in human HeLa cells lysate at 10 uM pre incubated for 15 mins followed by ATP acyl phosphate probe addition and measured after 10 mins by LC-MS/MS analysis relative to control. Type of experiment: subcellular. To be noted: time 25.0 min.
Experiment [8] in a line: Inhibition of SRC/FYN/YES in human HeLa cells lysate at 2 uM pre incubated for 15 mins followed by ATP acyl phosphate probe addition and measured after 10 mins by LC-MS/MS analysis relative to control. To be noted: 25 min, condition cancer.
Experiment [9] has as its target Serine/threonine-protein kinase LATS1 (Homo sapiens, UniProt O95835). The experiment in a line: Inhibition of LATS1 in human HeLa cells lysate pre incubated for 15 mins followed by ATP acyl phosphate probe addition and measured after 10 mins by LC-MS/MS analysis. The format is subcellular.
The target in experiment [10] is T2, Dual specificity mitogen-activated protein kinase kinase 6 (Homo sapiens) (UniProt P52564).
T2 sequence (whole entry): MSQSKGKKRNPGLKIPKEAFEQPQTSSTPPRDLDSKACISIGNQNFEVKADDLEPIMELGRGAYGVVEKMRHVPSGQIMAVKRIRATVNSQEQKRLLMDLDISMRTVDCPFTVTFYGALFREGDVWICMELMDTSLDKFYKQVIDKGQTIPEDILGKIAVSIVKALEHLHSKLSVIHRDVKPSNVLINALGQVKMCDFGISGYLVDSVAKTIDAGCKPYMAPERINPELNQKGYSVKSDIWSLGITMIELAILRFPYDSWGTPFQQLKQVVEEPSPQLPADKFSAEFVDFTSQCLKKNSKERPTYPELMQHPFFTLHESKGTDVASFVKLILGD
Kind of experiment: Inhibition of MAP2K6 in human HeLa cells lysate at 50 uM pre incubated for 15 mins followed by ADP acyl phosphate probe addition and measured after 10 mins by LC-MS/MS analysis relative to control. The format is subcellular. To be noted: time 25.0 min.

The target of experiment [11] is Phosphatidylinositol 5-phosphate 4-kinase type-2 beta (Homo sapiens) (UniProt P78356). The experiment in a line: Inhibition of PIP5K2B in human HeLa cells lysate at 2 uM pre incubated for 15 mins followed by ATP acyl phosphate probe addition and measured after 10 mins by LC-MS/MS analysis relative to control. Type of experiment: subcellular. To be noted: time 25.0 min.

For experiment [12], the target named is T2, Dual specificity mitogen-activated protein kinase kinase 6 (Homo sapiens). Kind of experiment: Inhibition of MAP2K6 in human HeLa cells lysate at 2 uM pre incubated for 15 mins followed by ADP acyl phosphate probe addition and measured after 10 mins by LC-MS/MS analysis relative to control. Type of experiment: subcellular. To be noted: time 25.0 min.

Molecules are shown by their SMILES. pIC50: −log10 of the molar value. The source made the active and inactive calls. The rule behind the calls is not given here.

AMPK alpha1/alpha2, sequence (P54646 whole entry, the tested form may be a part): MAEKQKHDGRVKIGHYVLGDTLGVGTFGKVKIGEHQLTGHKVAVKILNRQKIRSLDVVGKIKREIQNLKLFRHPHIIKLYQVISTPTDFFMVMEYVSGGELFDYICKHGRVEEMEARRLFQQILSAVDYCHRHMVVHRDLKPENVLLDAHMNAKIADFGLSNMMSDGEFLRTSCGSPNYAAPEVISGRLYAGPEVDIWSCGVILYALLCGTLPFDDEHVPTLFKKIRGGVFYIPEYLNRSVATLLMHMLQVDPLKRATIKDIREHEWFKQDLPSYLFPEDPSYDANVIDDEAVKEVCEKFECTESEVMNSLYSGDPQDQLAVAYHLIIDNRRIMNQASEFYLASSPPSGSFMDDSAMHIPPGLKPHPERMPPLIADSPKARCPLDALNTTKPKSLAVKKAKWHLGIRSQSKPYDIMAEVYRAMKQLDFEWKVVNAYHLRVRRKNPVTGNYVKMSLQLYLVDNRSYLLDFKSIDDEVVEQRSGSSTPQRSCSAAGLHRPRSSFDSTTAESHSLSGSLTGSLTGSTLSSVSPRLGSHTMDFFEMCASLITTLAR
AMPK alpha1/alpha2, sequence (Q13131 whole entry, the tested form may be a part): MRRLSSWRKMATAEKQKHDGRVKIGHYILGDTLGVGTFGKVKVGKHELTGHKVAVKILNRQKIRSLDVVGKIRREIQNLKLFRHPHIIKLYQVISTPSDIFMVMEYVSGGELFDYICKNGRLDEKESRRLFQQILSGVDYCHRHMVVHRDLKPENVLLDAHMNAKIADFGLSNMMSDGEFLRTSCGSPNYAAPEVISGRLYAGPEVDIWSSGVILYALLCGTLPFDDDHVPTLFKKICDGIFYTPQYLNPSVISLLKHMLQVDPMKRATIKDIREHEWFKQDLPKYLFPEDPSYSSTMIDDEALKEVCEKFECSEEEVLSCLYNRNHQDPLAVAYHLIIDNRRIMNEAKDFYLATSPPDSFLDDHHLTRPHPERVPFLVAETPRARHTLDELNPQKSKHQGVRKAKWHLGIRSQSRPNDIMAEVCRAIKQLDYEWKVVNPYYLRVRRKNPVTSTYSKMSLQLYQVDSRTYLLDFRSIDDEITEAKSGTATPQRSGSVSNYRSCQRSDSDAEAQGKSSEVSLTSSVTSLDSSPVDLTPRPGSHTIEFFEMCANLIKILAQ
Calcium/calmodulin-dependent protein kinase type II subunit gamma, sequence (Q13555 whole entry, the tested form may be a part): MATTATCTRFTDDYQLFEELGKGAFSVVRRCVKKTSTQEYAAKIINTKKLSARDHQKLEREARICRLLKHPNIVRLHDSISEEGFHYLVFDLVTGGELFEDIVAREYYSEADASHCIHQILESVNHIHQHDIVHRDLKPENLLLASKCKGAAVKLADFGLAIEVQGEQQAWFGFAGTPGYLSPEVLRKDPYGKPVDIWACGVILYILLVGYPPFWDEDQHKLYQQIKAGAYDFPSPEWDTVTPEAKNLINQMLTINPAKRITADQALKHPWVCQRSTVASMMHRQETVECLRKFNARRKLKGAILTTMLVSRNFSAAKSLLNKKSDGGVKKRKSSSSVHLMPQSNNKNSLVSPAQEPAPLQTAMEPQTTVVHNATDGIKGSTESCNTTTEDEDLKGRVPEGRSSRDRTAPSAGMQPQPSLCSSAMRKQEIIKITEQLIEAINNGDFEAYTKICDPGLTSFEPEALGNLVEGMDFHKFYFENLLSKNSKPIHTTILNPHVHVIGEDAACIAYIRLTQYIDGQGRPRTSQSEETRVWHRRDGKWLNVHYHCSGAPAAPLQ
Mixed lineage kinase domain-like protein, sequence (Q8NB16 whole entry, the tested form may be a part): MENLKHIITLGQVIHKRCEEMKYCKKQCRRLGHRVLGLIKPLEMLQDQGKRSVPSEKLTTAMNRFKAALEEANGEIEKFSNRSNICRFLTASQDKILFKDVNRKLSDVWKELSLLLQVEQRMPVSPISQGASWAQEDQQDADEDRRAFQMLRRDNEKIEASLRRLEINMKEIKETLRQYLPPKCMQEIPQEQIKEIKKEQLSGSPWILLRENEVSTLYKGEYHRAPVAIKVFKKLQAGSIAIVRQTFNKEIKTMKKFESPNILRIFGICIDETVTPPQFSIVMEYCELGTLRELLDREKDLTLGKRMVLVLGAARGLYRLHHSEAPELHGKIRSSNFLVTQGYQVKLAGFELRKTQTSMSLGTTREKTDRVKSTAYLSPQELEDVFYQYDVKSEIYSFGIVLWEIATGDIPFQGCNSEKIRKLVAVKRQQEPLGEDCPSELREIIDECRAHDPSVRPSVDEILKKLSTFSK
Phosphatidylinositol 4-kinase beta, sequence (Q9UBF8 2-816 limits assumed): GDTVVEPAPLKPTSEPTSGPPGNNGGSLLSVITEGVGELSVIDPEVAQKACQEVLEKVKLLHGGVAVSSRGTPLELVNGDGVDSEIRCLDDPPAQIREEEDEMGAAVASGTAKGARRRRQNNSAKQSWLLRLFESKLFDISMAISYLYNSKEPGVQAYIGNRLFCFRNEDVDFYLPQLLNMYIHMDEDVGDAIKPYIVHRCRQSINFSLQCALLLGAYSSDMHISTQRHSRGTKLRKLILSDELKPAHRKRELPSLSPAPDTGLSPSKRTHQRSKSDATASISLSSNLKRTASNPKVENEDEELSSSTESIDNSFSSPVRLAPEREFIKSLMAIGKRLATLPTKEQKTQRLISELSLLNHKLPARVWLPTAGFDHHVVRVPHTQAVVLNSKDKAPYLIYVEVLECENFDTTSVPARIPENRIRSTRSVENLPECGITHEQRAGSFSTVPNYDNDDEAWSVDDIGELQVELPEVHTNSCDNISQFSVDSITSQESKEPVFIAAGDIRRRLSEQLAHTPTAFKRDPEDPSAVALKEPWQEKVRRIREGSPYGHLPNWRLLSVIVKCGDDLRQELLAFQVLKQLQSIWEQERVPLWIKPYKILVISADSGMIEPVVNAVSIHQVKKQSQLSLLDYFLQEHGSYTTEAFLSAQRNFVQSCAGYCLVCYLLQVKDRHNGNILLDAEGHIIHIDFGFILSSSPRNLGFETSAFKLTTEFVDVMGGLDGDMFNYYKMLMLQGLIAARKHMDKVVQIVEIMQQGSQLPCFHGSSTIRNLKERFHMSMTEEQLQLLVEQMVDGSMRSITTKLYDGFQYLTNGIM
Cyclin-dependent kinase 12, sequence (Q9NYV4 whole entry, the tested form may be a part): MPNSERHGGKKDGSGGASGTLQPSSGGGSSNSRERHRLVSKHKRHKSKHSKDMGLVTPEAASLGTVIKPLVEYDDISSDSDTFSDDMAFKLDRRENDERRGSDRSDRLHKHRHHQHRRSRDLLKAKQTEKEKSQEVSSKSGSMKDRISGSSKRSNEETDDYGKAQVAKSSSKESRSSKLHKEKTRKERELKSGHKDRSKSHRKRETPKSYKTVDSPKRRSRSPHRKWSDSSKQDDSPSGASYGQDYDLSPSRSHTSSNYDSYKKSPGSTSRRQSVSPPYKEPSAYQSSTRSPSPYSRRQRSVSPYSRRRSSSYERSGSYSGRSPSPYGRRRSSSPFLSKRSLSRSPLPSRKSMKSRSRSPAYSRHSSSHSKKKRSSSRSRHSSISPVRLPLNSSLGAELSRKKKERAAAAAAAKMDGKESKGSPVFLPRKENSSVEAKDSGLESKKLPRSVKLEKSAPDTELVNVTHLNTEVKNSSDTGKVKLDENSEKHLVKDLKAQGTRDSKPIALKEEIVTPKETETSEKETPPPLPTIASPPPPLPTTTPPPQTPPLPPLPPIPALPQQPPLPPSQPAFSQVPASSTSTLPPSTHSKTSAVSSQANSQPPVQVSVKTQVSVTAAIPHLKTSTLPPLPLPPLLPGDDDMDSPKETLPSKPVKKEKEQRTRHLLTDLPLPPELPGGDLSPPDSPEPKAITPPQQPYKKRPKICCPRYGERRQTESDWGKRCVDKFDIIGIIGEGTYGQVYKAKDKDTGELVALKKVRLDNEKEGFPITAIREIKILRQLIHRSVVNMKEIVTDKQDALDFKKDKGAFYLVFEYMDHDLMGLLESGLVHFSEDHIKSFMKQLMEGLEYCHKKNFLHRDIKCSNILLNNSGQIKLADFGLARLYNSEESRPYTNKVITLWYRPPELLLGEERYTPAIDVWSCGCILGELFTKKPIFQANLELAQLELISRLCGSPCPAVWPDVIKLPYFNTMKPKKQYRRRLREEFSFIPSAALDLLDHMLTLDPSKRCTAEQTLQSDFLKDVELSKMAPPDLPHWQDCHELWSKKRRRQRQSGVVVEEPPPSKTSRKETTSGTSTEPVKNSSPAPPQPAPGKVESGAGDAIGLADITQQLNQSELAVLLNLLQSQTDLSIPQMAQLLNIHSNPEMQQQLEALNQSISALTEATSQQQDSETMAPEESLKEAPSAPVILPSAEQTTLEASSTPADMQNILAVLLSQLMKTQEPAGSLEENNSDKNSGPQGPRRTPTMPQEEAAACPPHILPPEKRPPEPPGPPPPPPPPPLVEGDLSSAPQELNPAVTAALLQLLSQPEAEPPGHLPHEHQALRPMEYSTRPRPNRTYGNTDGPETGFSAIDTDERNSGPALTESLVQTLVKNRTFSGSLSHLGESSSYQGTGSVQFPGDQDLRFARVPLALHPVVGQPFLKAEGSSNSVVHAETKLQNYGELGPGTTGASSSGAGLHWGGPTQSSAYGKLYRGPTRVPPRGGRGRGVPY
Phosphatidylinositol 5-phosphate 4-kinase type-2 beta (Homo sapiens), sequence (P78356 whole entry): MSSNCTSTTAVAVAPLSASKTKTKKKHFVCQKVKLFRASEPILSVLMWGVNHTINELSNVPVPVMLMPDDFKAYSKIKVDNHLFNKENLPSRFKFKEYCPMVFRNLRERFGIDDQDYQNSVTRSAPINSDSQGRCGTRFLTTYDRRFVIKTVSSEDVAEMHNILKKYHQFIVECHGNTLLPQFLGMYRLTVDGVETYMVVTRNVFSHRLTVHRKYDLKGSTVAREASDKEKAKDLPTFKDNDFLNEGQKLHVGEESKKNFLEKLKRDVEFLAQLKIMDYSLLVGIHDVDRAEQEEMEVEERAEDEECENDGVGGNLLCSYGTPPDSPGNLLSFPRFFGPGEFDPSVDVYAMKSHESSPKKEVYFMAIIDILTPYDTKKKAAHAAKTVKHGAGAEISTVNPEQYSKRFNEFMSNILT

By pIC50 is commonly meant the IC50 on a negative log10 scale, so that one unit is a factor of ten. Usually inhibition stands for the change of the read-out against control, counted positive when it falls. For `CCOc1cc(N2CCC(O)CC2)ccc1Nc1ncc2c(n1)N(C)c1ccccc1C(=O)N2C`, the pIC50 (in experiment [1]; on AMPK alpha1/alpha2; in experiment [2]; in [3]; in experiment [5]; in experiment [9]) was < 4.30 in each case. Moreover, the outcome in the experiment with A549 was Active. Besides, the inhibition in experiment [4] was -3.8%; against RPS6KA1/RPS6KA2/RPS6KA3, -7.4%; in [6] it was 9.9%; in experiment [7], 25.8%; in experiment [10] it was 9.1%; in experiment [11], -2.7%. Moreover, in experiment [12], the inhibition turned out to be 6.7%. The inhibition at 2 µM in experiment [8] is -29.7%.

For the origin of these results see ChEMBL document CHEMBL5661979, “Pharmacological inhibition of BMK1 suppresses tumor growth through promyelocytic leukemia protein” (Cancer Cell, 2010).
